The term inhibition denotes the drop in the measured response relative to a control, in per cent. Usually inhibition in vivo stands for how much of the control response was suppressed.

Data set [1] concerns the target C-X-C chemokine receptor type 4 (Homo sapiens) (UniProt P61073). The experiment in a line: Inhibition of biotinylated TN14003 binding to CXCR4 in human MDA-MB-231 cells preincubated for 10 mins followed by biotinylated-TN14003 addition measured after 30 mins by streptavidin-rhodamine staining based fluorescence microscopic analysis. Format: cell-based. The gist of the method: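 MDA-MB-231 cells (CXCR4-overexpressing) exposed to compound at 1, 10, 100 and 1000 nM for 10 min at room temperature. Cells fixed in chilled 4% paraformaldehyde, rehydrated in PBS, then stained with 0.05 µg/mL biotinylated TN14003 for 30 min at room temperature, washed three times in PBS, and stained with streptavidin-rhodamine (1:150) for 30 min. Read by fluorescence microscopy. EC taken as the lowest concentration, by order of magnitude, giving a significant drop in fluorescence versus control.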

For data set [2] the target is unchanged. The data set is described as follows: Inhibition of CXCR4-mediated chemotaxis in human MDA-MB-231 cells assessed as reduction in CXCL12alpha-induced cell invasion at 100 nM incubated for 22 hrs by hematoxylin/eosin dye-based matrigel assay relative to control. The gist of the method: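 Run in a Matrigel invasion chamber. The bottom chamber held CXCL12 (200 ng/mL). MDA-MB-231 cells were treated with compound at 100 nM, placed in the top chamber, and incubated 22 h in a humidified incubator. Non-invading cells were swabbed off; cells in the bottom chamber were H&E-stained, fixed in methanol and counted. Results given as % inhibition of invasion versus negative control.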

Data set [3] can be described thus: Toxicity in C57BL/6J mouse at 10 mg/kg, ip. Format: organism-based. As to conditions: in vivo.
For a further data set, the system named is Mus musculus. The data set is described as follows: Antiinflammatory activity in C57BL/6J mouse assessed as inhibition of carrageenan-induced paw edema at 10 mg/kg, ip daily dosed 30 mins after carrageenan challenge and measured after 74 hrs carrageenan challenge and 2 hrs post last dose by caliper method relative to control. Format: functional. (Carrageenan injected into the paw causes an acute inflammation.)

A value given as a limit tells only on which side of the number the result lay.

Chain of C-X-C chemokine receptor type 4 (Homo sapiens) (P61073 whole entry): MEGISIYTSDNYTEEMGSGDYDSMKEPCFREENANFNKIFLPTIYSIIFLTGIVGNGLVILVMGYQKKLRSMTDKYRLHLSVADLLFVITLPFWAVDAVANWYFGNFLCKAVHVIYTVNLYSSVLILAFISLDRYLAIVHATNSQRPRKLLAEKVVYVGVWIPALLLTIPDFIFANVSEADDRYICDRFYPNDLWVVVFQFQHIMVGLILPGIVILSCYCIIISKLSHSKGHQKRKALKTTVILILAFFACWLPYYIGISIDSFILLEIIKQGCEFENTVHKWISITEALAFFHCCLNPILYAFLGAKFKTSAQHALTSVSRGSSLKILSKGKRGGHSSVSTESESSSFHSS

In the case of `Clc1ccc(NCc2cscc2CNc2ccc(Cl)cc2)cc1`, in data set [1], the EC was greater than 1000 nM.
With `FC(F)(F)c1cccc(NCc2ccc(CNc3cccc(C(F)(F)F)c3)s2)c1`, the inhibition in data set [2] was found to be 77%. The Activity result in data set [3] is given as “Non-Toxic”. The EC in data set [1] came out at 100 nM.
In the case of `Cc1cccc(NCc2ccc(CNc3cccc(C)c3)s2)c1`, the EC in data set [1] is greater than 1000 nM.
In data set [1], `FC(F)(F)c1ccc(NCc2ccc(CNc3ccc(C(F)(F)F)cc3)s2)cc1` showed an EC greater than 1000 nM.
For `Clc1cccc(NCc2ccc(CNc3cccc(Cl)c3)o2)c1`, in data set [1], the EC is greater than 1000 nM.
Same read-out and setting: the result for `Fc1cccc(NCc2ccc(CNc3cccc(F)c3)s2)c1` reads greater than 1000 nM.
`FC(F)(F)c1cccc(NCc2cscc2CNc2cccc(C(F)(F)F)c2)c1` gave an EC in data set [1] greater than 1000 nM.
Molecule `FC(F)(F)c1cccc(NCc2ccc(CNc3cccc(C(F)(F)F)c3)o2)c1` showed an EC in data set [1] greater than 1000 nM.
Molecule `COc1ccc(NCc2ccc(CNc3ccc(OC)cc3)o2)cc1` showed an EC in data set [1] greater than 1000 nM.
For the molecule `Cc1ccccc1NCc1ccc(CNc2ccccc2C)s1`, the inhibition in data set [2] worked out at 61%. Besides, in data set [3], the Activity entry was “Non-Toxic”. The EC in data set [1] came out at 10 nM.
As for `COc1ccccc1NCc1ccc(CNc2ccccc2OC)o1`, the inhibition in data set [2] was 5%. The EC in data set [1] was 100 nM.
Consider `c1cc(CN2CCOCC2)oc1CN1CCOCC1`, for which, in data set [1], the EC stood at 1000 nM.
Turning to `COc1ccc(NCc2ccc(CNc3ccc(OC)cc3)s2)cc1`, the inhibition in data set [2] is 84%. In data set [3], the Activity result is on record as “Non-Toxic”. The EC in data set [1] came to 10 nM.
`CCc1cccc(NCc2ccc(CNc3cccc(CC)c3)o2)c1` came in with an EC in data set [1] greater than 1000 nM.
With `c1ccc(NCc2ccc(CNc3ccccn3)cc2)nc1`, the Activity result in data set [3] is listed as “Non-Toxic”. In addition, the inhibition in vivo at 10 mg/kg in the data set on Mus musculus is 40%.
`Fc1cccc(NCc2cscc2CNc2cccc(F)c2)c1` had an EC in data set [1] greater than 1000 nM.
Regarding `CCc1ccccc1NCc1ccc(CNc2ccccc2CC)s1`, the EC in data set [1] came out at 1000 nM.
As for `CCc1cccc(NCc2ccc(CNc3cccc(CC)c3)s2)c1`, the EC in data set [1] is greater than 1000 nM.
Turning to `Clc1ccc(NCc2ccc(CNc3ccc(Cl)cc3)o2)cc1`, the inhibition in data set [2] worked out at 48%. The Activity entry in data set [3] is on record as “Non-Toxic”. The molecule also gave an EC in data set [1] of 10 nM. For the same molecule, the inhibition in vivo at 10 mg/kg in the data set with Mus musculus was 17%.
Molecule `CCc1ccc(NCc2cscc2CNc2ccc(CC)cc2)cc1` registered an EC in data set [1] greater than 1000 nM.
As to `Fc1ccc(NCc2ccc(CNc3ccc(F)cc3)s2)cc1`, in data set [1], the EC is greater than 1000 nM.
In data set [1], `Cc1ccccc1NCc1ccc(CNc2ccccc2C)o1` gave an EC greater than 1000 nM.
Consider `CSc1ccc(NCc2ccc(CNc3ccc(SC)cc3)s2)cc1`, for which the inhibition in data set [2] came to 88%. The molecule also gave an EC in data set [1] of 100 nM.
In the case of `FC(F)(F)c1ccccc1NCc1ccc(CNc2ccccc2C(F)(F)F)o1`, the inhibition in data set [2] came to 24%. In data set [1], the EC is 100 nM.
In data set [1], `CCc1ccc(NCc2ccc(CNc3ccc(CC)cc3)s2)cc1` had an EC greater than 1000 nM.
The molecule `FC(F)(F)c1ccc(NCc2ccc(CNc3ccc(C(F)(F)F)cc3)o2)cc1` showed an EC in data set [1] greater than 1000 nM.
Still for that read-out and setting: the figure for `Cc1cccc(NCc2ccc(CNc3cccc(C)c3)o2)c1` is greater than 1000 nM.
In turn, `Cc1ccc(NCc2cscc2CNc2ccc(C)cc2)cc1` returned an EC in data set [1] greater than 1000 nM.
The same measure, in the same setting: the result for `Clc1cccc(NCc2cscc2CNc2cccc(Cl)c2)c1` reads greater than 1000 nM.
Consider `COc1cccc(NCc2ccc(CNc3cccc(OC)c3)o2)c1`, for which, in data set [1], the EC is greater than 1000 nM.
`c1cc(CN2CCSCC2)sc1CN1CCSCC1`: the inhibition in data set [2] is 88%. Besides, the Activity entry in data set [3] is recorded as “Non-Toxic”. Also, in data set [1], the EC was 1 nM.
On to `CCc1ccc(NCc2ccc(CNc3ccc(CC)cc3)o2)cc1`, for which the EC in data set [1] is greater than 1000 nM.
As to `CSc1ccc(NCc2ccc(CNc3ccc(SC)cc3)o2)cc1`, the EC in data set [1] was greater than 1000 nM.
In the case of `Clc1ccccc1NCc1ccc(CNc2ccccc2Cl)s1`, the inhibition in data set [2] turned out to be 93%. In addition, the Activity entry in data set [3] was “Non-Toxic”. Moreover, in data set [1], the EC stood at 10 nM. Also, the inhibition in vivo at 10 mg/kg with Mus musculus was greater than 5%.
On to `c1cc(CN2CCSCC2)oc1CN1CCSCC1`, for which the inhibition in data set [2] stood at 79%. This molecule also had an EC in data set [1] of 10 nM.
`c1ccc(NCc2ccc(CNc3ccccc3)o2)cc1` came in with an EC in data set [1] greater than 1000 nM.
Molecule `c1cc(CN2CCOCC2)sc1CN1CCOCC1` came in with an EC in data set [1] greater than 1000 nM.
Still for that read-out and setting: the figure for `Fc1ccc(NCc2cscc2CNc2ccc(F)cc2)cc1` is greater than 1000 nM.
Take `CN1CCN(Cc2ccc(CN3CCN(C)CC3)s2)CC1`: the inhibition in data set [2] came out at 86%. Besides, the EC in data set [1] was determined as 100 nM.
With `Fc1ccc(NCc2ccc(CNc3ccc(F)cc3)o2)cc1`, the inhibition in data set [2] worked out at 53%. Also, the Activity entry in data set [3] is given as “Non-Toxic”. The same molecule returned an EC in data set [1] of 100 nM. Moreover, the inhibition in vivo at 10 mg/kg with Mus musculus turned out to be 31%.
Turning to `c1ccc(NCc2cscc2CNc2ccccc2)cc1`, the inhibition in data set [2] came out at 72%. The Activity entry in data set [3] was “Non-Toxic”. Further, the EC in data set [1] came to 10 nM.
Regarding `CN1CCN(Cc2ccc(CN3CCN(C)CC3)o2)CC1`, the inhibition in data set [2] amounted to 82%. Moreover, in data set [3], the Activity entry is recorded as “Non-Toxic”. Moreover, the EC in data set [1] came out at 10 nM.
As for `Clc1ccc(NCc2ccc(CNc3ccc(Cl)cc3)s2)cc1`, the inhibition in data set [2] was 22%. Moreover, the EC in data set [1] was 1 nM.
For the molecule `COc1ccccc1NCc1ccc(CNc2ccccc2OC)s1`, the inhibition in data set [2] turned out to be 52%. Moreover, the Activity result in data set [3] is “Non-Toxic”. In data set [1], this molecule returned an EC of 10 nM.
As to `COc1cccc(NCc2ccc(CNc3cccc(OC)c3)s2)c1`, in data set [1], the EC was 1000 nM.
`Clc1cccc(NCc2ccc(CNc3cccc(Cl)c3)s2)c1`: in data set [2], the inhibition worked out at 51%. Moreover, the Activity entry in data set [3] was “Non-Toxic”. Moreover, the EC in data set [1] worked out at 100 nM.
`CCc1ccccc1NCc1ccc(CNc2ccccc2CC)o1` yielded an EC in data set [1] of 1000 nM.
In data set [1], `Clc1ccccc1NCc1ccc(CNc2ccccc2Cl)o1` had an EC greater than 1000 nM.
Consider `Fc1ccccc1NCc1ccc(CNc2ccccc2F)o1`, for which, in data set [2], the inhibition is 71%. Further, in data set [3], the Activity result was “Non-Toxic”. The molecule further had an EC in data set [1] of 10 nM.
In data set [1], `FC(F)(F)c1ccc(NCc2cscc2CNc2ccc(C(F)(F)F)cc2)cc1` had an EC greater than 1000 nM.
Molecule `Cc1cccc(NCc2cscc2CNc2cccc(C)c2)c1` returned an EC in data set [1] greater than 1000 nM.
The same measure, in the same setting: the figure for `FC(F)(F)c1ccccc1NCc1ccc(CNc2ccccc2C(F)(F)F)s1` is greater than 1000 nM.
As for `c1ccc(NCc2ccc(CNc3ccccc3)s2)cc1`, in data set [2], the inhibition came out at 68%. In addition, the Activity result in data set [3] was “Non-Toxic”. This molecule also had an EC in data set [1] of 1 nM. Also, the inhibition in vivo at 10 mg/kg with Mus musculus was 30%.
In the case of `Cc1ccc(NCc2ccc(CNc3ccc(C)cc3)s2)cc1`, in data set [2], the inhibition was found to be 49%. Further, the Activity result in data set [3] is on record as “Non-Toxic”. The molecule also had an EC in data set [1] of 100 nM.
In turn, `Fc1cccc(NCc2ccc(CNc3cccc(F)c3)o2)c1` displayed an EC in data set [1] greater than 1000 nM.
On to `Cc1ccc(NCc2ccc(CNc3ccc(C)cc3)o2)cc1`, for which the inhibition in data set [2] worked out at 75%. Further, the Activity result in data set [3] is “Non-Toxic”. The EC in data set [1] worked out at 100 nM. Further, in the data set on Mus musculus, the inhibition in vivo at 10 mg/kg was 15%.
As for `Fc1ccccc1NCc1ccc(CNc2ccccc2F)s1`, the EC in data set [1] turned out to be 1000 nM.

The values above are taken from ChEMBL document CHEMBL4359865, “Synthesis and evaluation of 2,5-furan, 2,5-thiophene and 3,4-thiophene-based derivatives as CXCR4 inhibitors” (Eur J Med Chem, 2019).
